Source: ChEMBL document CHEMBL1130998, “Structure-activity requirements for flavone cytotoxicity and binding to tubulin” (J Med Chem, 1998)

Legend:
[1] = test system: Panel NCI-60 (60 carcinoma cell lines); experiment: In vitro cytotoxic potency against NCI-60 human tumor cell line; format: functional
[2] = molecular target: T1, Tubulin (Bos taurus) (UniProt Q6B856+Q862L2+Q862F3); experiment: In vitro inhibition of binding of [3H]colchicine to tubulin (10 uM) at compound concentration of 50 mM; format: protein assay
[3] = molecular target: T1, Tubulin (Bos taurus); experiment: In vitro inhibition of binding of [3H]colchicine to tubulin (10 uM) at compound concentration of 5 mM; format: protein assay
[4] = molecular target: Tubulin; experiment: In vitro inhibitory activity against tubulin polymerization (10 uM); format: protein-complex assay
[5] = molecular target: Tubulin (Homo sapiens) (UniProt P68371+Q9H4B7+P0DPH7+P68366+Q13509+Q71U36+P04350+Q3ZCM7+P07437+P68363+Q9BQE3+Q6PEY2+Q13885+Q9BVA1+Q9BUF5); experiment: In vitro inhibition of binding of [3H]colchicine to tubulin at 50 mM.; format: protein-complex assay
[6] = test system: Panel NCI-60 (60 carcinoma cell lines); experiment: In vitro cytotoxic potency against NCI-60 human tumor cell line was determined; format: functional
Method in brief: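 Tested in the NCI primary in vitro human tumor cell screen. Potency was taken from the dose-response curves, which were also analysed for the differential cytotoxicity pattern typical of antimitotic standard agents.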

| Compound | GI50 [1] [µM] | also measured |
| --- | --- | --- |
| COc1ccc(-c2cc(=O)c3c(OC)c(OC)c(OC)c(OC)c3o2)cc1OC [NOBILETIN] | 40 |  |
| COc1ccc(-c2oc3cc(OC)c(C)c(C)c3c(=O)c2OC)cc1O | 44 |  |
| COc1ccc(-c2oc3cc(O)c(OC)c(O)c3c(=O)c2O)cc1 [BETULETOL] | 4.1 |  |
| COc1ccc(-c2cc(=O)c3c(O)c(OC)c(O)c(OC)c3o2)cc1 [NEVADENSIN] | 59 |  |
| COc1ccc(-c2oc3cc(O)cc(O)c3c(=O)c2OC)cc1O | 1.7 | inhibition [2]: 75%; inhibition [3]: 43%; IC50 [4]: 3 µM |
| COc1cc(O)c2c(=O)c(O)c(-c3ccc(O)c(O)c3)oc2c1 [RHAMNETIN] | 8.9 |  |
| COc1ccc(-c2cc(=O)c3c(O)c(OC)c(O)cc3o2)cc1 [PECTOLINARIGENIN] | > 31 | inhibition [5]: 11%; IC50 [4]: > 40 µM |
| COc1ccc(-c2cc(=O)c3ccc(O)cc3o2)c(OC)c1OC | 58 |  |
| O=c1c(O)c(-c2c(O)cccc2O)oc2cc(O)cc(O)c12 | > 100 |  |
| COc1ccc(-c2oc3c(OC)c(OC)c(OC)c(O)c3c(=O)c2OC)cc1OC | 7.1 | inhibition [5]: 4%; IC50 [4]: > 40 µM |
| COc1cc(OC)c2c(=O)c(OC)c(-c3ccc(OC)c(O)c3)oc2c1 | > 100 |  |
| COc1cc(-c2cc(=O)c3c(O)c(OC)c(OC)c(OC)c3o2)ccc1O | 22 |  |
| COc1c(C)c(O)c2c(=O)cc(-c3ccccc3)oc2c1C | > 100 |  |
| COc1ccccc1-c1cc(=O)c2ccc(OC)c(OC)c2o1 | 55 |  |
| COc1ccc(-c2oc3cc(O)cc(O)c3c(=O)c2OC)cc1 [ERMANIN] | 24 |  |
| COc1ccc(-c2oc3c(O)c(OC)cc(O)c3c(=O)c2OC)cc1OC | > 100 |  |
| COc1c(OC)c(OC)c2c(=O)cc(-c3ccc(NC(C)=O)cc3)oc2c1OC |  | GI50 [6]: > 100 µM |
| COc1ccc(-c2cc(=O)c3c(O)c(O)c(OC)cc3o2)cc1O | > 100 |  |
| COc1ccc(-c2cc(=O)c3c(O)cc(O)cc3o2)cc1OC | 48 |  |
| COc1cc(OC)c(-c2cc(=O)c3c(O)c(OC)c(OC)c(OC)c3o2)cc1OC | 60 |  |
| O=c1c(O)c(-c2cc(O)c(O)c(O)c2)oc2cc(O)cc(O)c12 [MYRICETIN] | 36 |  |
| COc1ccc(-c2cc(=O)c3c(OC)cccc3o2)c(OC)c1OC | 89 |  |
| COc1ccc(-c2cc(=O)c3c(OC)c(OC)c(OC)c(OC)c3o2)cc1 [TANGERETIN] | 54 |  |
| CCOc1cc(O)c2c(=O)c(OC)c(-c3ccc(OC)c(O)c3)oc2c1 | 12 |  |
| COc1ccc(-c2cc(=O)c3c(O)cccc3o2)c(OC)c1OC | 45 |  |
| COc1ccc(-c2cc(=O)c3c(OC)c(OC)c(OC)c(OC)c3o2)c(OC)c1 | 26 |  |
| COc1cc(-c2cc(=O)c3c(OC)c(OC)c(OC)c(OC)c3o2)cc(OC)c1OC [HEPATAMETHOXYFLAVONE] | 32 |  |

| Compound | GI50 [1] [µM] | also measured |
| --- | --- | --- |
| COc1ccc2c(=O)cc(-c3ccc(OC)c(OC)c3OC)oc2c1 | 78 |  |
| COc1cc(-c2oc3c(OC)c(OC)cc(O)c3c(=O)c2OC)ccc1O [TERNATIN] | 9.5 | inhibition [5]: 0%; IC50 [4]: > 40 µM |
| COc1cc2oc(-c3ccc(O)cc3)cc(=O)c2c(OC)c1OC | > 100 |  |
| COc1ccc(-c2oc3c(OC)c(OC)c(OC)c(OC)c3c(=O)c2OC)cc1OC [3,5,6,7,8,3',4'-HEPTAMETHOXYFLAVONE] | > 27 | inhibition [5]: 1%; IC50 [4]: > 40 µM |
| COc1cc(OC)c2c(=O)c(O)c(-c3ccc(OC)c(OC)c3)oc2c1 | 6.6 | inhibition [5]: 0%; IC50 [4]: > 40 µM |
| COc1ccc(OC)c(-c2cc(=O)c3c(OC)c(OC)c(OC)c(OC)c3o2)c1 | 24 |  |
| COc1ccc(-c2cc(=O)c3c(O)cc(C)cc3o2)cc1OC | > 100 |  |
| COc1cc(OC)c2c(=O)cc(-c3ccc(OC)c(OC)c3OC)oc2c1 | 79 |  |
| COc1c(O)c(OC)c2oc(-c3ccc(O)c(O)c3)c(OC)c(=O)c2c1O | 20 |  |
| O=c1c(O)c(-c2ccc(O)c(O)c2)oc2cc(O)ccc12 [FISETIN] | 18 |  |
| COc1ccc(-c2oc3cc(O)c(C)c(C)c3c(=O)c2OC)cc1O | 12 |  |
| COc1cc(-c2oc3cc(OC)c(OC)c(O)c3c(=O)c2OC)ccc1O [CHRYSOSPLENOL B] | > 33 |  |
| COc1c(OC)c(O)c2c(=O)cc(-c3ccc(O)c(O)c3)oc2c1OC [SIDERITIFLAVONE] | 4 |  |
| COc1cc(-c2oc3c(OC)cc(OC)c(O)c3c(=O)c2OC)cc(OC)c1OC | 19 |  |
| COc1cc(-c2oc3c(OC)c(O)c(OC)c(O)c3c(=O)c2OC)cc(O)c1OC | 32 |  |
| COc1ccc(-c2oc3cc(O)cc(O)c3c(=O)c2OC)cc1OCc1ccccc1 | 8.3 |  |
| COc1ccc(-c2oc3cc(O)c(OC)c(O)c3c(=O)c2OC)cc1O [CENTAUREIDIN] | 0.24 | inhibition [2]: 76%; inhibition [3]: 35%; IC50 [4]: 2 µM |
| COc1cc(-c2oc3c(OC)c(O)c(OC)c(O)c3c(=O)c2OC)cc(OC)c1OC | 54 | inhibition [5]: 6%; IC50 [4]: > 40 µM |
| COc1ccc(-c2oc3ccccc3c(=O)c2O)cc1OC [3-HYDROXY-3',4'-DIMETHOXYFLAVONE] | 32 |  |
| COc1ccc(-c2oc3cc(OC)c(OC)c(O)c3c(=O)c2O)cc1O | 4 | inhibition [5]: 9%; IC50 [4]: > 40 µM |
| O=c1c(O)c(-c2ccc(O)c(O)c2)oc2cc(O)cc(O)c12 [QUERCETIN] | 60 |  |
| COc1cc(-c2oc3c(OC)c(OC)c(OC)c(O)c3c(=O)c2OC)ccc1O | 7.6 | inhibition [5]: 0%; IC50 [4]: > 40 µM |
| COc1ccc2oc(-c3ccc(OC)c(OC)c3OC)cc(=O)c2c1 | 42 |  |
| COc1cc(-c2oc3c(OC)c(O)c(OC)c(O)c3c(=O)c2OC)ccc1O | 27 | inhibition [5]: 6%; IC50 [4]: > 40 µM |
| COc1ccc(-c2cc(=O)c3c(O)c(OC)c(O)cc3o2)cc1OC [EUPATILIN] | 15 | inhibition [5]: 6%; IC50 [4]: > 40 µM |
| COc1ccc(-c2cc(=O)c3c(OC)c(O)c(OC)cc3o2)cc1 | 43 |  |
| COc1ccc(-c2oc3cc(O)c(OC)cc3c(=O)c2OC)cc1O | 19 |  |

| Compound | GI50 [1] [µM] | also measured |
| --- | --- | --- |
| COc1c(O)cc2oc(-c3ccc(O)cc3)cc(=O)c2c1O [HISPIDULIN] | 33 |  |
| COc1ccc(-c2cc(=O)c3c(O)c(OC)c(OC)c(OC)c3o2)cc1OC [5-DEMETHYLNOBILETIN] | 17 | inhibition [5]: 5%; IC50 [4]: > 40 µM |
| COc1ccc(-c2cc(=O)c3c(OC)c(OC)c(OC)cc3o2)cc1 | 28 |  |
| COc1ccc(-c2oc3cc(OC)c(OC)c(OC)c3c(=O)c2O)cc1O | 14 | inhibition [5]: 2%; IC50 [4]: > 40 µM |
| COc1c(OC)c(OC)c2c(=O)cc(-c3ccc(OC(C)C)cc3)oc2c1OC | 11 |  |
| COc1ccc(-c2oc3cc(OC)c(O)c(OC)c3c(=O)c2OC)cc1O | 54 |  |
| COc1cc(-c2cc(=O)c3ccccc3o2)cc(OC)c1OC | 18 | inhibition [5]: 0%; IC50 [4]: > 40 µM |
| COc1cc(-c2cc(=O)c3c(O)c(OC)c(OC)c(OC)c3o2)cc(OC)c1OC [GARDENIN] | 19 | inhibition [5]: 0%; IC50 [4]: > 40 µM |
| COc1cc(O)c2c(=O)c(O)c(-c3ccc(OC)c(O)c3)oc2c1 [OMBUINE] | 37 |  |
| COc1ccc(-c2oc3cc(OC)ccc3c(=O)c2O)cc1 | 4.2 |  |
| COc1ccc2c(=O)c(O)c(-c3ccc(OC)c(OC)c3)oc2c1 | 5.5 | inhibition [5]: 0%; IC50 [4]: > 40 µM |
| COc1ccc(-c2cc(=O)c3c(O)cc(O)cc3o2)c(OC)c1OC | 68 |  |
| COc1ccc(-c2cc(=O)c3c(O)c(OC)c(O)cc3o2)cc1O | 6 |  |
| COc1c(OC)c(OC)c(-c2cc(=O)c3c(OC)c(OC)c(OC)c(OC)c3o2)c(OC)c1OC | 36 |  |
| COc1ccc(-c2oc3ccc(C)cc3c(=O)c2O)cc1 | 76 |  |
| COc1ccc(-c2oc3cc(OC)cc(O)c3c(=O)c2OC)cc1 | 54 |  |
| COc1cc2oc(-c3ccc(O)cc3)cc(=O)c2c(OC)c1O | 62 |  |
| COc1ccc(-c2cc(=O)c3cc(O)ccc3o2)c(OC)c1OC | 30 |  |
| COc1ccc(-c2oc3c(OC)c(OC)c(OC)c(O)c3c(=O)c2OC)cc1O | 0.13 | inhibition [2]: 89%; inhibition [3]: 59%; IC50 [4]: 0.83 µM |
| COc1cc2oc(-c3ccccc3)cc(=O)c2c(O)c1C | > 100 |  |
| COc1cc(OC)c(-c2oc3ccccc3c(=O)c2O)c(OC)c1 | 5.9 | inhibition [5]: 22%; IC50 [4]: 31 µM |
| COc1cc(OC)cc(-c2cc(=O)c3c(OC)c(OC)c(OC)c(OC)c3o2)c1 | 30 |  |
| COc1ccc(-c2oc3cc(OC(C)=O)cc(OC(C)=O)c3c(=O)c2OC)cc1 | 15 |  |
| COc1cc(O)c2c(=O)c(OC)c(-c3ccc(OC)c(OC)c3)oc2c1 [RETUSIN] | 65 |  |
| COc1cc(O)c2c(=O)c(OC)c(-c3ccc(OC)c(O)c3)oc2c1 [AYANIN] | 32 | inhibition [5]: 0%; IC50 [4]: > 40 µM |
